Measured values: ChEMBL document CHEMBL1821564, “3-Acetyl-2,5-diaryl-2,3-dihydro-1,3,4-oxadiazoles: a new scaffold for the selective inhibition of monoamine oxidase B” (J Med Chem, 2011)

Columns and labels:
[1] = molecular target: T1, Amine oxidase [flavin-containing] B (Homo sapiens, UniProt P27338); experiment: Inhibition of human recombinant MAO-B expressed in BTI-TN-5B1-4 insect cells at 100 uM using p-tyramine substrate by Amplex Red MAO assay; details: bti-tn-5b1-4, 100 µM
T1 sequence (P27338 whole entry): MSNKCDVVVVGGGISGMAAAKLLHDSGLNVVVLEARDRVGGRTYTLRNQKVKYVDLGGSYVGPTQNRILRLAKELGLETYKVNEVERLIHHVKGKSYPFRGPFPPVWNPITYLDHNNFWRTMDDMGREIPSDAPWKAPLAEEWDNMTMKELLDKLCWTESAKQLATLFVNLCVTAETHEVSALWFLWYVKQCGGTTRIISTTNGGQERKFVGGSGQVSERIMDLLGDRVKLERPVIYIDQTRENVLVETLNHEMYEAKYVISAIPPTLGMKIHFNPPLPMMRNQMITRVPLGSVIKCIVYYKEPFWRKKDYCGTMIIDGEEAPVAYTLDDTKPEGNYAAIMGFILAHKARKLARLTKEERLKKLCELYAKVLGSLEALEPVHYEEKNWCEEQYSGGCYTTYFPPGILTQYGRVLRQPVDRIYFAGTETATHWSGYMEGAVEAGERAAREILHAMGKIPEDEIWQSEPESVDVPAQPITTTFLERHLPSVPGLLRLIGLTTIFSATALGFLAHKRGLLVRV
Outline: (§1)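 Microsomal hMAO-A or hMAO-B from baculovirus-infected BTI-TN-5B1-4 insect cells, with p-tyramine substrate. H2O2 production was read with the Amplex Red reagent. Highest concentration tested was 100 μM, limited by precipitation. Compounds were checked for no direct reaction with Amplex Red. IC50 is the mean ± SEM of five experiments.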

[2] = molecular target: T2, Amine oxidase [flavin-containing] A (Homo sapiens, UniProt P21397); experiment: Inhibition of human recombinant MAO-A activity expressed in BTI-TN-5B1-4 insect cells at 100 uM using p-tyramine substrate by Amplex Red MAO assay; details: bti-tn-5b1-4, 100 µM; outline: as §1
T2 sequence (P21397 whole entry): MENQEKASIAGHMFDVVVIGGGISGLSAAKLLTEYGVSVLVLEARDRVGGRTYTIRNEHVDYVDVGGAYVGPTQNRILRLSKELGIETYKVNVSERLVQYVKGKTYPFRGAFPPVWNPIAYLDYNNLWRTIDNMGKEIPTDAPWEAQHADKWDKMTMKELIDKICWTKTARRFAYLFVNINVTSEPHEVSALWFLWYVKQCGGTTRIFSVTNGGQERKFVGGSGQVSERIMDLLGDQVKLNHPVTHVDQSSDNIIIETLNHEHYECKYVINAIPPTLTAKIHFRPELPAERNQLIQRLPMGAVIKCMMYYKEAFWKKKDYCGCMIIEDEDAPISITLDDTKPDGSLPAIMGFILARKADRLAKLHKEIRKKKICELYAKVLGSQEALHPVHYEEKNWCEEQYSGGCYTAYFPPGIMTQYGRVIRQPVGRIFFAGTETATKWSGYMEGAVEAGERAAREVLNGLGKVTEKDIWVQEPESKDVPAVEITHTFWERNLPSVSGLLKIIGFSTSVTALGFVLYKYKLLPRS

[3] = species on record: Homo sapiens; experiment: Selectivity index, ratio of IC50 for human recombinant MAO-A to IC50 for human recombinant MAO-B
[4] = molecular target: T1, Amine oxidase [flavin-containing] B; experiment: Inhibition of human recombinant MAO-B expressed in BTI-TN-5B1-4 insect cells using p-tyramine substrate by Amplex Red MAO assay; outline: as §1

| SMILES | inhibition (INH) [1] | inhibition (INH) [2] | Ratio IC50 [3] | IC50 [4] | IC50 ([4]; bti-tn-5b1-4) |
| --- | --- | --- | --- | --- | --- |
| COc1ccc(C2=NN(C(C)=O)C(c3ccc(Cl)cc3)O2)cc1 (stereo not given) | Not Active | Not Active |  |  |  |
| CC(=O)N1N=C(c2ccccc2)OC1c1ccc(C)cc1 (stereo in doubt; 4y) [listing 1 of 2 here] |  |  | > 5.2 |  |  |
| COc1ccc(C2OC(c3ccccc3)=NN2C(C)=O)cc1 (stereo not given) |  | Not Active | > 19 | 5.16 µM |  |
| CC(=O)N1N=C(c2ccc(C)cc2)OC1c1ccc(Cl)cc1Cl (stereo not given) | Not Active | Not Active |  |  |  |
| CC(=O)N1N=C(c2ccncc2)OC1c1ccc(Cl)cc1 (stereo not given) | Not Active | Not Active |  |  |  |
| CC(=O)N1N=C(c2ccc(Br)cc2)O[C@H]1c1ccc(Cl)cc1 | Not Active | Not Active |  |  |  |
| CC(=O)N1N=C(c2ccc(Br)cc2)O[C@@H]1c1ccc(Cl)cc1 |  | Not Active | > 1210 | 0.0825 µM |  |
| CC(=O)N1N=C(c2ccc(C)cc2)OC1c1ccccc1 (stereo not given) | Not Active | Not Active |  |  |  |
| CC(=O)N1N=C(c2ccc(Cl)cc2)OC1c1ccc(Cl)cc1 (racemic) [listing 1 of 2 here] |  |  |  |  | 0.115 µM |
| CC(=O)N1N=C(c2ccc([N+](=O)[O-])cc2)OC1c1ccc(Cl)cc1 (stereo not given) |  | Not Active | > 822 | 0.122 µM |  |
| CC(=O)N1N=C(c2ccc(Br)cc2)OC1c1ccc(Cl)cc1 (stereo in doubt; 4s) [listing 1 of 2 here] |  | Not Active |  | 0.221 µM |  |
| CC(=O)N1N=C(c2ccccc2)OC1c1ccc(Cl)cc1 (stereo not given) | Not Active | Not Active |  |  |  |
| CC(=O)N1N=C(c2ccc(C)cc2)OC1c1ccc(Cl)cc1 (stereo not given) | Not Active | Not Active |  |  |  |
| CC(=O)N1N=C(c2ccccc2)OC1c1ccccc1 (stereo not given) | Not Active | Not Active |  |  |  |
| CC(=O)N1N=C(c2ccc(C)cc2)OC1c1ccc(N(C)C)cc1 (stereo not given) | Not Active | Not Active |  |  |  |
| CC(=O)N1N=C(c2ccncc2)OC1c1ccccc1 (stereo not given) | Not Active | Not Active |  |  |  |
| CC(=O)N1N=C(c2ccc(C)cc2)OC1c1ccc(C)cc1 (stereo not given) |  | Not Active | > 1.5 | 66.6 µM |  |
| CC(=O)N1N=C(c2ccccc2)O[C@@H]1c1ccc(C)cc1 |  | Not Active | > 12 | 8.46 µM |  |
| CC(=O)N1N=C(c2ccccc2)OC1c1ccc(C)cc1 (stereo in doubt; 4y) [listing 2 of 2 here] |  | Not Active |  | 19.4 µM |  |
| CC(=O)N1N=C(c2ccc(Cl)cc2)O[C@@H]1c1ccc(Cl)cc1 |  | Not Active | > 994 | 0.101 µM |  |

| SMILES | inhibition (INH) [1] | inhibition (INH) [2] | Ratio IC50 [3] | IC50 [4] | IC50 ([4]; bti-tn-5b1-4) |
| --- | --- | --- | --- | --- | --- |
| CC(=O)N1N=C(c2ccccc2)OC1c1ccc(N(C)C)cc1 (stereo not given) | Not Active | Not Active |  |  |  |
| CC(=O)N1N=C(c2ccccc2)OC1c1ccc([N+](=O)[O-])cc1 (stereo not given) | Not Active | Not Active |  |  |  |
| CC(=O)N1N=C(c2ccc(Br)cc2)OC1c1ccc(Cl)cc1 (racemic) [listing 1 of 2 here] |  |  |  |  | 0.221 µM |
| CC(=O)N1N=C(c2ccccc2)OC1c1ccc(C)cc1 (racemic) [listing 1 of 2 here] |  |  |  |  | 19.4 µM |
| CC(=O)N1N=C(c2ccc(Cl)cc2)O[C@H]1c1ccc(Cl)cc1 | Not Active | Not Active |  |  |  |
| CC(=O)N1N=C(c2ccccc2)OC1c1ccc(C)cc1 (racemic) [listing 2 of 2 here] |  |  | > 5.2 |  |  |
| CC(=O)N1N=C(c2ccncc2)OC1c1ccc(C)cc1 (stereo not given) | Not Active | Not Active |  |  |  |
| CC(=O)N1N=C(c2ccc(Cl)cc2)OC1c1ccc(Cl)cc1 (stereo in doubt; 4p) [listing 1 of 2 here] |  | Not Active |  | 0.115 µM |  |
| COc1ccc(C2OC(c3ccncc3)=NN2C(C)=O)cc1OC (stereo not given) | Not Active | Not Active |  |  |  |
| CC(=O)N1N=C(c2ccccc2)O[C@H]1c1ccc(C)cc1 | Not Active | Not Active |  |  |  |
| CC(=O)N1N=C(c2ccc(Br)cc2)OC1c1ccc(Cl)cc1 (stereo in doubt; 4s) [listing 2 of 2 here] |  |  | > 453 |  |  |
| CC(=O)N1N=C(c2ccncc2)OC1c1ccc(N(C)C)cc1 (stereo not given) |  | Not Active | > 2.14 | 46.8 µM |  |
| CC(=O)N1N=C(c2ccc(Cl)cc2)OC1c1ccc(Cl)cc1 (stereo in doubt; 4p) [listing 2 of 2 here] |  |  | > 867 |  |  |
| COc1ccc(C2OC(c3ccncc3)=NN2C(C)=O)cc1 (stereo not given) | Not Active | Not Active |  |  |  |
| CC(=O)N1N=C(c2ccccc2)OC1c1ccc(F)cc1 (stereo not given) |  | Not Active | > 10 | 9.53 µM |  |
| COc1ccc(C2OC(c3ccc(C)cc3)=NN2C(C)=O)cc1 (stereo not given) |  | Not Active | > 1.34 | 74.7 µM |  |
| CC(=O)N1N=C(c2ccncc2)OC1c1ccc(Cl)cc1Cl (stereo not given) | Not Active | Not Active |  |  |  |
| COc1ccc(C2OC(c3ccc(C)cc3)=NN2C(C)=O)cc1OC (stereo not given) | Not Active | Not Active |  |  |  |
| CC(=O)N1N=C(c2ccc(Cl)cc2)OC1c1ccc(Cl)cc1 (racemic) [listing 2 of 2 here] |  |  | > 867 |  |  |
| CC(=O)N1N=C(c2ccc(Br)cc2)OC1c1ccc(Cl)cc1 (racemic) [listing 2 of 2 here] |  |  | > 453 |  |  |
